# Assay results taken from ChEMBL document CHEMBL1909598, “Synthesis of purine-scaffold fluorescent probes for heat shock protein 90 with use in flow cytometry and fluorescence microscopy” (Bioorg Med Chem Lett, 2011).
# Active and inactive are the calls of the source. No cut-off for these calls is given here.
# Columns and labels:
# [1] = target: Receptor-type tyrosine-protein kinase FLT3 (Homo sapiens) (UniProt P36888); experiment: Inhibition of Hsp90 in human MOLM13 cells assessed as FLT3 mutant degradation at 1 uM after 24 hrs using horseradish peroxidase by Western blot analysis; format: cell-based; conditions: MOLM-13
# Receptor-type tyrosine-protein kinase FLT3 (Homo sapiens), sequence (P36888 whole entry): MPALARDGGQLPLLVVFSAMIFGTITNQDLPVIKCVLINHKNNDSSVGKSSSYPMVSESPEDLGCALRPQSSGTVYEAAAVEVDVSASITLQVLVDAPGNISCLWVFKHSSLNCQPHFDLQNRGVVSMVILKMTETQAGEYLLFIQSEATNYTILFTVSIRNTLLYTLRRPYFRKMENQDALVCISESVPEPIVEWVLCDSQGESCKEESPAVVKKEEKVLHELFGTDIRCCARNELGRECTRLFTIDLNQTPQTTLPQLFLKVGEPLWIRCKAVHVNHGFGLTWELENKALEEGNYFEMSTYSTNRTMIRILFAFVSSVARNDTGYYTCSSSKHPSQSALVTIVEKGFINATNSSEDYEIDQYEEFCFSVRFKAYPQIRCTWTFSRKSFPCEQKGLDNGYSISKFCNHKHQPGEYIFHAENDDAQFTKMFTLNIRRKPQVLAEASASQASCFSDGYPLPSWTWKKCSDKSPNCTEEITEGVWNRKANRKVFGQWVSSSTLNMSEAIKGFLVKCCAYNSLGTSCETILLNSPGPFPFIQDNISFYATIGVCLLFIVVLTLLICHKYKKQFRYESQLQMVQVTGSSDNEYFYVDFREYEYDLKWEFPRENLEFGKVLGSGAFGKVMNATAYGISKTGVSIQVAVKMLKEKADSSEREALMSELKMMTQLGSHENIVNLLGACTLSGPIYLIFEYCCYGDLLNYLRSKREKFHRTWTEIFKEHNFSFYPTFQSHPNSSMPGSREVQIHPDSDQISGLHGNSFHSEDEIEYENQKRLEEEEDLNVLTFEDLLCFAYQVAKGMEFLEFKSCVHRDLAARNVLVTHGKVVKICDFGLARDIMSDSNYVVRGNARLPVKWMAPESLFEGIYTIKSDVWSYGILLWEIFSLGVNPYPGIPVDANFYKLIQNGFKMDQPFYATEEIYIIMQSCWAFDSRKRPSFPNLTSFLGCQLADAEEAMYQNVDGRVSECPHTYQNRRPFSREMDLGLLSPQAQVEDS
# How it was run: (§1)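 MOLM-13 cells treated with derivatives at 1 μM for 24 h. Steady-state mFLT3 and Raf-1 levels read by Western blot, with β-actin as the loading control.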
# MV4-11 [2] = experiment: Drug uptake in human MV4-11 cells assessed as CD45 staining of cells at 1 uM after 30 mins using 7-AAD staining by flow cytometry analysis; format: ADME, cell-based; conditions: mv4-11, 0.5 h
# [3] = target: T1, Heat shock protein HSP90 (Homo sapiens) (UniProt P07900+P08238); experiment: Inhibition of Hsp90 in human MOLM13 cells assessed as decrease in cell viability after 24 hrs using DAPI staining by flow cytometry analysis; format: cell-based; conditions: MOLM-13
# How it was run: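 MOLM-13 cells exposed to derivatives at 1 μM, 37°C, 24 h. Viability scored by DAPI exclusion.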
# [4] = target: T1, Heat shock protein HSP90 (Homo sapiens); experiment: Inhibition of Hsp90 in human MOLM13 cells assessed as Raf1 degradation at 1 uM after 24 hrs using horseradish peroxidase by Western blot analysis; format: cell-based; conditions: MOLM-13; how it was run: as §1
# MV4-11 [5] = experiment: Drug uptake in human MV4-11 cells assessed as intracellular localization at 1 uM after 24 hrs by DAPI staining based confocal fluorescence microscopy; format: ADME, cell-based; conditions: mv4-11, 24 h
# How it was run: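 MV4-11 cells given 1 μM probe at 37°C for 24 h, then fixed. Cells stained with Na⁺/K⁺-ATPase α1 antibody plus Alexa Fluor 568 secondary as the surface marker. DAPI used to mark non-viable cells. Imaged by confocal microscopy.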
# [6] = Drug uptake in human lymphocytes assessed as CD45 staining of cells at 1 uM after 1 hr using 7-AAD staining by flow cytometry analysis; format: ADME, cell-based; conditions: lymphocyte
# [7] = target: T1, Heat shock protein HSP90 (Homo sapiens); experiment: Binding affinity to Hsp90 in human MOLM13 cells assessed as staining of live cells at 1 uM after 4 hrs using DAPI staining by flow cytometry analysis; format: cell-based; conditions: MOLM-13
# How it was run: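 MOLM-13 cells exposed to each fluorescent derivative at 1 μM, 37°C, 4 h. Binding to live cells (DAPI negative) read by flow cytometry as mean fluorescence intensity.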
# MOLM-13 = experiment: Drug uptake in human MOLM13 cells assessed as CD45 staining of cells at 1 uM after 1 hr using 7-AAD staining by flow cytometry analysis; format: ADME, cell-based; conditions: molm-13, 1 h
Compound,inhibition [1],Drug uptake (MV4-11 [2]),inhibition [3],inhibition [4],Drug uptake (MV4-11 [5]),Drug uptake [6],Activity [7],Drug uptake (MOLM-13)
CC(C)N(CCCn1c(Sc2cc3c(cc2I)OCO3)nc2c(N)ncnc21)C(=S)Nc1ccc(-c2c3ccc(=O)cc-3oc3cc(O)ccc23)c(C(=O)O)c1,Active,Active,Active,Active,Active,Not Active,Active,Active
Nc1ncnc2c1nc(Sc1cc3c(cc1I)OCO3)n2CCCNCCCCCCNc1ccc([N+](=O)[O-])c2nonc12,Active,,Active,Active,Active,,Active,
